Data taken from ChEMBL document CHEMBL2321778, “GC-targeted C8-linked pyrrolobenzodiazepine-biaryl conjugates with femtomolar in vitro cytotoxicity and in vivo antitumor activity in mouse models” (J Med Chem, 2013).
Activity calls are given as the source filed them. No cut-off for these calls is given here.

Legend:
[1] = Binding affinity to AT-rich FAM-TATAAGATTTTCTTATA-TAMRA DNA (unknown origin) assessed as change in melting temperature at 1 uM by FRET assay
In short: (§1)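 Fam/Tamra-labelled hairpins, 400 nM in 50 mM potassium cacodylate pH 7.4, annealed at 85 °C for 5 min, cooled over 5 h, then mixed 1:1 with ligand diluted from DMSO stock; ligand 1 μM, 24 h incubation. Fluorescence (excitation 450−495, emission 515−545 nm) read every 0.5 °C from 30−100 °C; Tm from first-derivative maximum of smoothed curves, ΔTm versus blank.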

[2] = Selectivity ratio of deltaTm for GC-rich FAM-GCGCAGATTTTCTGCGC-TAMRA DNA (unknown origin) to deltaTm for AT-rich FAM-TATAAGATTTTCTTATA-TAMRA DNA (unknown origin); in short: as §1
A2780 = assay: Cytotoxicity against human A2780 cells after 96 hrs by MTT assay; type: functional, cell-based; conditions: A2780, 96 h
In short: (§2)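 Adherent cells were grown at 37 °C in 5% CO2 in DMEM or MEM with 10% FBS, L-glutamine, nonessential amino acids and hydrocortisone, then seeded to 30–40% confluence. Compounds were dissolved in water at up to 100 μM, serially diluted tenfold and added for 96 h of continuous exposure. MTT absorbance was read at 570 nm, and IC50 was taken from dose–response analysis.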

A549 = assay: Cytotoxicity against human A549 cells after 96 hrs by MTT assay; type: functional, cell-based; conditions: A549, 96 h; in short: as §2
[3] = Cytotoxicity against human primary CLL cells after 96 hrs by annexin V/propidium iodide staining-based FACS flow cytometric analysis; type: functional, cell-based
In short: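 Freshly isolated peripheral blood CLL cells at 1 × 10^6/mL were cultured in RPMI with penicillin, streptomycin and 10% FCS at 37 °C in 5% CO2. Serial dilutions of compound from DMSO stocks were added, with drug-free control cultures. Apoptosis was measured by annexin V/propidium iodide flow cytometry, in duplicate. LD50 came from sigmoidal curves of log concentration against percentage apoptosis.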

MIA PaCa-2 [4] = assay: Cytotoxicity against human MIAPaCa2 cells after 96 hrs by MTT assay; type: functional, cell-based; conditions: MIA PaCa-2, 96 h; in short: as §2
MCF7 = assay: Cytotoxicity against human MCF7 cells after 96 hrs by MTT assay; type: functional, cell-based; conditions: MCF7, 96 h; in short: as §2
A-431 = assay: Cytotoxicity against human A431 cells after 96 hrs by MTT assay; type: functional, cell-based; conditions: A-431, 96 h; in short: as §2
WI-38 = assay: Cytotoxicity against human WI38 cells after 96 hrs by MTT assay; type: cell-based; conditions: WI-38, 96 h; in short: as §2
[5] = Binding affinity to GC-rich FAM-GCGCAGATTTTCTGCGC-TAMRA DNA (unknown origin) assessed as change in melting temperature at 1 uM by FRET assay; in short: as §1
MDA-MB-231 [6] = assay: Cytotoxicity against human MDA-MB-231 cells after 96 hrs by MTT assay; type: functional, cell-based; conditions: MDA-MB-231, 96 h; in short: as §2
Mus musculus [7] = assay: Toxicity in Swiss Webster mouse assessed as weight loss at 400 ug/kg/day, ip; type: organism-based; conditions: in vivo, 0.4 mg/kg
[8] = Toxicity in ip dosed Swiss Webster mouse; type: organism-based; conditions: in vivo
[9] = Binding affinity to GC-rich GCGC-AGA-TTT-TCT-GCGC DNA (unknown origin) after 5 mins by HPLC-MS analysis (reference value: 12 %)
[10] = Binding affinity to AT-rich TATA-AGA-TTT-TCT-TATA DNA (unknown origin) after 5 mins by HPLC-MS analysis (reference value: 70 %)
HeLa [11] = assay: Downregulation of EGR in human HeLa cells at 10 nM after 4 hrs relative to control; type: functional
In short: (§3)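 Nuclear extracts from 1 × 10^7 HeLa cells treated 4 h, plus untreated controls; 10 μg nuclear protein per sample run on a 48-transcription-factor activation profiling plate array per kit instructions.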

CLL [12] = assay: Inhibition of NFkappaB-mediated p65 phosphorylation in human primary CLL cells at 0.1 nM after 24 hrs by Western blotting analysis; type: cell-based
In short: (§4)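 Primary CLL cells exposed 24 h, washed in PBS and lysed in HEPES-based buffer with NaF, iodoacetamide, NP40, PMSF, orthovanadate, protease and phosphatase inhibitors; Western blots probed for phosphorylated IκBα and p65, actin as loading control.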

Mus musculus [13] = assay: Toxicity in Swiss Webster mouse at 350 ug/kg/day, ip; type: organism-based; conditions: in vivo, 0.35 mg/kg
MDA-MB-231 [14] = assay: Antitumor activity against human MDA-MB-231 cells xenografted in iv dosed MF1 nude mouse administered for 5 consecutive days followed by 2 drug-free days repeated for 4 weeks relative to control; type: functional, organism-based
In short: (§5)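 MDA-MB-231 cells (5 × 10^6) implanted subcutaneously in flank of female MF1 nude mice (2−3 months, 20−25 g), passaged as ~1 mm3 tumor pieces; at ~0.06 cm3 (three weeks) split into groups of six. Agent in DMSO diluted in saline, tail-vein iv at 250 or 300 μg/kg/day, 5 days on/2 off for four weeks; untreated controls. Tumor volume (L×W×H×π/6) and body weight every 3−4 days.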

CLL [15] = assay: Inhibition of NFkappaB-mediated IkappaBalpha phosphorylation in human primary CLL cells at 0.1 nM after 24 hrs by Western blotting analysis; type: cell-based; in short: as §4
MIA PaCa-2 [16] = assay: Antitumor activity against human MIAPaCa2 cells xenografted in MF1 nude mouse at 300 ug/kg/day, iv administered for 5 consecutive days followed by 2 drug-free days repeated for 3 weeks relative to control; type: functional, organism-based
In short: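 MIA PaCa-2 cells (5 × 10^6) implanted subcutaneously in flank of female MF1 nude mice (2−3 months, 20−25 g); at ~0.06 cm3, groups of six. DMSO stock diluted in saline, given by tail-vein injection at 300 μg/kg/day, five days on, two off, for three weeks; vehicle controls. Tumors measured every 3−4 days by ellipsoid formula; mice weighed for toxicity.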

MDA-MB-231 [17] = assay: Antitumor activity against human MDA-MB-231 cells xenografted in MF1 nude mouse at 300 ug/kg/day, iv administered for 5 consecutive days followed by 2 drug-free days repeated for 4 weeks measured up to 3 weeks after last dose; type: functional, organism-based; in short: as §5
MIA PaCa-2 [18] = assay: Inhibition of NFkappaB in human MIAPaCa2 cells xenografted in mouse assessed as downregulation of BCL2 by immunohistochemical staining relative to control; type: cell-based
In short: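 Sections of MIA PaCa-2 xenograft tumors from treated and untreated mice: peroxidase quenched with 0.3% H2O2/methanol 15 min, blocked in 3% goat serum/PBS 30 min, 2 μg/mL BCL2 antibody 1 h at room temperature, then HRP […] antibody 1 h; staining quantified against controls.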

HeLa [19] = assay: Downregulation of SMAD in human HeLa cells at 10 nM after 4 hrs relative to control; type: functional; in short: as §3
HeLa [20] = assay: Downregulation of NFAT in human HeLa cells at 10 nM after 4 hrs relative to control; type: functional; in short: as §3
HeLa [21] = assay: Inhibition of NFkappaB activity in human HeLa cells at 10 nM after 4 hrs relative to control; type: cell-based; in short: as §3
HeLa [22] = assay: Downregulation of OCT4 in human HeLa cells at 10 nM after 4 hrs relative to control; type: functional; in short: as §3
Mus musculus [23] = assay: Toxicity in MF1 nude mouse xenografted with human MDA-MB-231 cells at 250 to 300 ug/kg/day, iv; type: organism-based; conditions: in vivo
In short: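 Female MF1 nude mice (2–3 months old, 20–25 g) carried subcutaneous flank MDA-MB-231 xenografts. At about 0.06 cm3 the mice were split into groups of six: 250 or 300 μg/kg iv by tail vein, or untreated. Compound was dissolved in DMSO and diluted in saline, given daily for 5 days then 2 days off, over 4 weeks. Body weight and signs of toxicity (>20% weight loss) were checked every 3–4 days.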

Structure (SMILES)	ΔTm [1] [°C]	Ratio [2]	IC50 (A2780) [nM]	IC50 (A549) [nM]	IC50 [3] [nM]	IC50 (MIA PaCa-2 [4]) [nM]	IC50 (MCF7) [nM]	IC50 (A-431) [nM]	IC50 (WI-38) [nM]	ΔTm [5] [°C]	IC50 (MDA-MB-231 [6]) [nM]	also measured
COc1cc2c(cc1OCCCC(=O)O)N=C[C@@H]1CCCN1C2=O	0.4	0.5	3760	1500	> 20000	1560	702	1090	4660	0.2	1670	
COC(=O)c1cc(NC(=O)c2cc(-c3ccc(NC(=O)CCCOc4cc5c(cc4OC)C(=O)N4CCC[C@H]4C=N5)cc3)cn2C)cn1C	2.1	1.48	0.96	0.019	2.1	0.34	1.7	4.6	426	3.1	2.7	
COC(=O)c1cc(-c2ccc(NC(=O)c3cc(-c4ccc(NC(=O)CCCOc5cc6c(cc5OC)C(=O)N5CCC[C@H]5C=N6)cc4)cn3C)cc2)cn1C	0.8	3.6	0.56	0.54	4.7	0.35	0.9	2.91	159	3.6	0.46	
COC(=O)c1cc(-c2ccc(NC(=O)c3cc(NC(=O)CCCOc4cc5c(cc4OC)C(=O)N4CCC[C@H]4C=N5)cn3C)cc2)cn1C	5	0.28	0.013	0.056	0.098		2e-05		474	1.4	6.5e-05	Activity (Mus musculus [7]): Toxic; MTD [8]: 0.4 mg/kg/day
CCOC(=O)c1nc(NC(=O)c2cc(-c3ccc(NC(=O)CCCOc4cc5c(cc4OC)C(=O)N4CCC[C@H]4C=N5)cc3)cn2C)cn1C	0.5	5.6	0.15	0.47	3	0.11	0.37	0.19	1240	2.8	0.45	
COC(=O)c1nc(NC(=O)c2cc(NC(=O)c3cc(-c4ccc(NC(=O)CCCOc5cc6c(cc5OC)C(=O)N5CCC[C@H]5C=N6)cc4)cn3C)cn2C)cn1C	3.4	1.7	> 20000	0.45	0.037	0.25	0.075	0.064	65.6	5.8	0.015	
COC(=O)c1cc(-c2ccc(NC(=O)CCCOc3cc4c(cc3OC)C(=O)N3CCC[C@H]3C=N4)cc2)cn1C	0.3	13	1.87	7.5	6.2	1.2	1.91	2.31	160	3.9	2.11	Activity [9]: 67%; Activity [10]: 3%
COC(=O)c1cc(-c2ccc(N)cc2)cn1C			> 20000	> 20000	> 20000	> 20000	> 20000	> 20000	> 20000		> 20000	
COC(=O)c1cc(NC(=O)c2cc(NC(=O)CCCOc3cc4c(cc3OC)C(=O)N3CCC[C@H]3C=N4)cn2C)cn1C	7.4	0.15	0.57	6.1	1.3	2.4	0.32	0.55	41.3	1.1	0.12	Activity [9]: 12%; Activity [10]: 70%
COC(=O)c1cc(-c2ccc(NC(=O)c3nc(NC(=O)CCCOc4cc5c(cc4OC)C(=O)N4CCC[C@H]4C=N5)cn3C)cc2)cn1C	6	1.03	0.021	0.034	0.17		2e-05	0.018	129	6.2	0.00018	Activity (HeLa [11]): 30%; inhibition (CLL [12]): Active; Activity (Mus musculus [13]): Non-toxic; Activity (MDA-MB-231 [14]): Dose-dependent effect; inhibition (CLL [15]): Active; Activity (MIA PaCa-2 [16]): Active; Activity (MDA-MB-231 [17]): Active; inhibition (MIA PaCa-2 [18]): Active; Activity (HeLa [19]): 30%; MTD [8]: 0.4 mg/kg/day; Activity (HeLa [20]): 30%; inhibition (HeLa [21]): 50%; Activity (HeLa [22]): 30%; Activity (Mus musculus [23]): Non-toxic
COC(=O)c1cc(NC(=O)c2cc(NC(=O)c3cc(-c4ccc(NC(=O)CCCOc5cc6c(cc5OC)C(=O)N5CCC[C@H]5C=N6)cc4)cn3C)cn2C)cn1C	3.2	1.34	0.24	2.3	0.96	0.31	0.31	0.86	41.3	4.3	0.59	
